Measurements from ChEMBL document CHEMBL1770120 (Eur J Med Chem, 2011).

Tests used:
[1] = Total plasma clearance in Sprague-Dawley rat at 5 mg/kg, iv by LC-MS/MS analysis; type: ADME, organism-based; design: dose 5 mg/kg, route intravenous
How it was run: (§1)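 Male Sprague-Dawley rats (200–220 g), five per group, fasted from the evening before dosing until 2 h post-dose. Single i.v. dose of 5 mg/kg in cremophor:ethanol (1:1) diluted with sterile 0.154 M NaCl, given at 10 ml/kg. Plasma sampled 5–1440 min. Plasma kept at -20 °C and assayed by LC-MS-MS after liquid–liquid extraction. Parameters from mean plasma concentrations by non-compartmental analysis.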

[2] = Apparent volume of distribution in Sprague-Dawley rat at 5 mg/kg, iv by LC-MS/MS analysis; type: ADME, organism-based; design: dose 5 mg/kg, route intravenous; details: in vivo, read-out: Vz; how it was run: as §1
[3] = Intrinsic clearance in human liver microsomes; type: ADME, Microsome
How it was run: (§2)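 Test compound at 5 µmol/L with pooled human liver microsomes (0.5 mg/mL) and 1 mM NADPH in 0.1 M potassium phosphate buffer, pH 7.4, at 37 °C. Reactions stopped with acetonitrile at 0, 5, 10, 15, 30 and 60 min. Samples extracted with n-hexane:dichloromethane:isopropanol and spun to remove protein. Remaining parent measured by HPLC-MS (ESI positive).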

[4] = Cytotoxicity against human KB-0528 cells after 72 hrs by SRB assay; type: functional, cell-based; details: KB-0528, 72 h
How it was run: (§3)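 Cells grown in RPMI 1640 with 10% FBS at 37 °C under 5% CO2 and seeded at 0.4–1.0 × 10^4 cells/well. Compounds added after 24 h from DMSO stock, at least five concentrations, final DMSO ≤0.1%. Exposure 72 h. Growth read by SRB staining at OD 520 nm. Three experiments, each in quadruplicate. IC50 taken from survival (%) versus concentration curves.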

[5] = Cytotoxicity against human HL60-0607-2 cells after 72 hrs by SRB assay; type: functional, cell-based; how it was run: as §3
[6] = Cytotoxicity against multidrug-resistant human KBR-0530 cells after 72 hrs by SRB assay; type: functional, cell-based; details: KBR-0530, 72 h; how it was run: as §3
[7] = Cytotoxicity against multidrug-resistant human KBR-0602 cells after 72 hrs by SRB assay; type: functional, cell-based; details: KBR-0602, 72 h; how it was run: as §3
[8] = Cytotoxicity against multidrug-resistant human HL60OR-0604-2 cells after 72 hrs by SRB assay; type: functional, cell-based; how it was run: as §3
Liver microsomes [9] = experiment: (§4) Metabolic stability in human liver microsomes assessed as unchanged remaining compound after 60 mins; type: ADME, Microsome; details: microsomes, 1 h; how it was run: as §2
Liver microsomes [10] = experiment: (§5) Half life in human liver microsomes; type: ADME, Microsome; details: microsomes; how it was run: as §2
[11] = AUC (0 to t) in Sprague-Dawley rat at 5 mg/kg, iv by LC-MS/MS analysis; type: ADME, organism-based; design: dose 5 mg/kg, route intravenous; details: plasma; how it was run: as §1
[12] = AUC (0 to infinity) in Sprague-Dawley rat at 5 mg/kg, iv by LC-MS/MS analysis; type: ADME, organism-based; design: time infinity, dose 5 mg/kg, route intravenous; details: plasma; how it was run: as §1
[13] = Mean residence time in Sprague-Dawley rat at 5 mg/kg, iv by LC-MS/MS analysis; type: ADME, organism-based; design: dose 5 mg/kg, route intravenous; details: in vivo; how it was run: as §1
[14] = Half life in Sprague-Dawley rat plasma at 5 mg/kg, iv by LC-MS/MS analysis; type: ADME, organism-based; design: dose 5 mg/kg, route intravenous; how it was run: as §1
[15] = Ratio of compound IC50 to docetaxel IC50 for human HL60-0607-2 cells; type: functional
[16] = Ratio of compound IC50 to docetaxel IC50 for human HL60OR-0604-2 cells; type: functional
[17] = as §4; type: ADME, Microsome; details: liver microsomes, read-out: Stability; how it was run: as §2
[18] = as §5; type: ADME, Microsome; details: liver microsomes; how it was run: as §2

| SMILES | clearance [1] [mL/min/kg] | Vd [2] [L/kg] | CLint scaled [3] [mL/min/kg] | Stability (Liver microsomes [9]) [%] | t1/2 (Liver microsomes [10]) [h] | AUC(0-t) [11] [ng·h/mL] | AUC(0-inf) [12] [ng·h/mL] | MRT [13] [h] | half-life [14] [h] | remaining at 1 h [17] [%] | half-life [18] [h] | IC50 [4] [pM] | IC50 [5] [pM] | IC50 [6] [pM] | IC50 [7] [pM] | IC50 [8] [pM] | Ratio IC50 [15] | Ratio IC50 [16] |
| --- | --- | --- | --- | --- | --- | --- | --- | --- | --- | --- | --- | --- | --- | --- | --- | --- | --- | --- |
| CC(=O)O[C@@]12CO[C@@H]1C[C@H](O)[C@@]1(C)C(=O)[C@H](O)C3=C(C)[C@@H](OC(=O)[C@H](O)[C@@H](NC(=O)OC(C)(C)C(F)F)c4ccc(F)cc4)C[C@@](O)([C@@H](OC(=O)c4ccccc4)[C@H]21)C3(C)C | 25.2 | 27.4 | 3.41 | 72.4 | 6.08 | 3150 | 3360 | 4.28 | 13.4 | – | – | 397 | 16.8 | 321 | 885 | 2080 | – | – |
| CC(=O)O[C@@]12CO[C@@H]1C[C@H](O)[C@@]1(C)C(=O)[C@H](O)C3=C(C)[C@@H](OC(=O)[C@H](O)[C@@H](NC(=O)OC(C)(C)C(F)(F)F)c4ccc(F)cc4)C[C@@](O)([C@@H](OC(=O)c4ccccc4)[C@H]21)C3(C)C | 21.3 | 15.8 | 0.36 | – | – | 3870 | 3980 | 2.78 | 8.5 | 88.5 | 57.8 | 25.9 | 0.358 | 332 | 432 | 15.5 | 20 | 10 |
| CC(=O)O[C@@]12CO[C@@H]1C[C@H](O)[C@@]1(C)C(=O)[C@H](O)C3=C(C)[C@@H](OC(=O)[C@H](O)[C@@H](NC(=O)OC(C)(C)CF)c4ccccc4)C[C@@](O)([C@@H](OC(=O)c4cccc(F)c4)[C@H]21)C3(C)C | 37.7 | 22.7 | – | – | – | 2190 | 2240 | 2.3 | 6.8 | – | – | 248 | 1.11 | 66.9 | 205 | 2970 | – | – |
| CC(=O)O[C@@]12CO[C@@H]1C[C@H](O)[C@@]1(C)C(=O)[C@H](O)C3=C(C)[C@@H](OC(=O)[C@H](O)[C@@H](NC(=O)OC(C)(C)C(F)(F)F)c4ccccc4)C[C@@](O)([C@@H](OC(=O)c4ccccc4)[C@H]21)C3(C)C | 21 | 18.1 | – | – | – | 3860 | 3960 | 2.32 | 9.91 | – | – | 83.4 | 262 | 694 | 626 | 410 | – | – |
| CC(=O)O[C@@]12CO[C@@H]1C[C@H](O)[C@@]1(C)C(=O)[C@H](O)C3=C(C)[C@@H](OC(=O)[C@H](O)[C@@H](NC(=O)OC(C)(C)C(F)F)c4ccccc4)C[C@@](O)([C@@H](OC(=O)c4ccccc4)[C@H]21)C3(C)C | 29.8 | 20.2 | – | – | – | 2860 | 2930 | 2.76 | 7.69 | – | – | 282 | 176 | 332 | 369 | 554 | – | – |
| CC(=O)O[C@@]12CO[C@@H]1C[C@H](O)[C@@]1(C)C(=O)[C@H](O)C3=C(C)[C@@H](OC(=O)[C@H](O)[C@@H](NC(=O)OC(C)(C)C(F)F)c4ccccc4)C[C@@](O)([C@@H](OC(=O)c4cccc(F)c4)[C@H]21)C3(C)C | 42.5 | 36.2 | – | – | – | 1930 | 1990 | 2.4 | 10.2 | – | – | – | 183 | 161 | 182 | 584 | – | – |
| CC(=O)O[C@@]12CO[C@@H]1C[C@H](O)[C@@]1(C)C(=O)[C@H](O)C3=C(C)[C@@H](OC(=O)[C@H](O)[C@@H](NC(=O)OC(C)(C)C)c4ccccc4)C[C@@](O)([C@@H](OC(=O)c4ccccc4)[C@H]21)C3(C)C.O.O.O [DOCETAXEL] | 125 | 78.8 | – | – | – | 646 | 667 | 3.34 | 7.37 | – | – | 454 | 11.5 | 132 | 234 | 114 | – | – |

Continued, in another order:

| clearance [1] [mL/min/kg] | Vd [2] [L/kg] | CLint scaled [3] [mL/min/kg] | Stability (Liver microsomes [9]) [%] | t1/2 (Liver microsomes [10]) [h] | AUC(0-t) [11] [ng·h/mL] | AUC(0-inf) [12] [ng·h/mL] | MRT [13] [h] | half-life [14] [h] | remaining at 1 h [17] [%] | half-life [18] [h] | SMILES | IC50 [4] [pM] | IC50 [5] [pM] | IC50 [6] [pM] | IC50 [7] [pM] | IC50 [8] [pM] | Ratio IC50 [15] | Ratio IC50 [16] |
| --- | --- | --- | --- | --- | --- | --- | --- | --- | --- | --- | --- | --- | --- | --- | --- | --- | --- | --- |
| 50.3 | 22 | 8.62 | 53.8 | 2.407 | 1640 | 1660 | 2.13 | 5.06 | – | – | CC(=O)O[C@@]12CO[C@@H]1C[C@H](O)[C@@]1(C)C(=O)[C@H](O)C3=C(C)[C@@H](OC(=O)[C@H](O)[C@@H](NC(=O)OC(C)(C)CF)c4ccc(F)cc4)C[C@@](O)([C@@H](OC(=O)c4ccccc4)[C@H]21)C3(C)C | 915 | 140 | 232 | 194 | 510 | – | – |
| 84.8 | 89.7 | – | – | – | 914 | 994 | 5.62 | 12.2 | – | – | CC(=O)O[C@@]12CO[C@@H]1C[C@H](O)[C@@]1(C)C(=O)[C@H](O)C3=C(C)[C@@H](OC(=O)[C@H](O)[C@@H](NC(=O)OC(C)(C)CF)c4ccccc4)C[C@@](O)([C@@H](OC(=O)c4ccccc4)[C@H]21)C3(C)C | 506 | 156 | 32.2 | 792 | 958 | – | – |
| 21.3 | 13.7 | – | – | – | 3870 | 3940 | 2.13 | 7.62 | – | – | CC(=O)O[C@@]12CO[C@@H]1C[C@H](O)[C@@]1(C)C(=O)[C@H](O)C3=C(C)[C@@H](OC(=O)[C@H](O)[C@@H](NC(=O)OC(C)(C)C(F)(F)F)c4ccccc4)C[C@@](O)([C@@H](OC(=O)c4cccc(F)c4)[C@H]21)C3(C)C | 210 | 54.7 | 108 | 149 | 191 | – | – |
